Bioassay records deposited in PubChem BioAssay by several laboratories.
This is a sample that favours compounds with a hit; in the whole collection about 4.2% have one here.
Rad51 HR inh = blocks human Rad51 in homologous recombination; Q06609; hRad51 DNA strand exchange, fluorescence dequenching; inhibition, % at 10 µM; actives 0.085% (n = 200,000);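 active = inhibition above 40% at the single screening dose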;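 note: 0% = DMSO control wells and 100% = blanks with heterologous ssDNA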
Target sequence (Q06609 whole entry, looked up): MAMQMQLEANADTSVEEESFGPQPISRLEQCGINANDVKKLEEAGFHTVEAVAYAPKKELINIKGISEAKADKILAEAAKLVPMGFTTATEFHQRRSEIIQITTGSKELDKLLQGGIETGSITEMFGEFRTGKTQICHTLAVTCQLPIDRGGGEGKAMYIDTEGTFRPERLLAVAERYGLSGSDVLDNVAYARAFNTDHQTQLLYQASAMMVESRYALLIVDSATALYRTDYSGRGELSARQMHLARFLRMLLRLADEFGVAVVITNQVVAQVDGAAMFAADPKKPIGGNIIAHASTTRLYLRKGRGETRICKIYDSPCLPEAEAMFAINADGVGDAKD
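material = hRad51 filaments on single-stranded DNA | timing = filaments 15 min 37 °C, then compound 30 min | signal = FRET fluorescence dequenching, excitation 485 nm, emission 520 nm | benchmarks = control wells and blank wells on each plate | evaluation = percent inhibition relative to plate controls and blanks | compound = 10 µM final, single point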
Ins promoter up = MIN6 insulin promoter up-regulation | MIN6 insulin promoter-GFP reporter, high-content imaging; hits give high values | z-score at 5 µM | actives 0.3% (n = 190,000);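 active = z-score above 3 at 5 µM with at least 500 cells counted in the well; inconclusive = wells under 500 cells, flagged as cytotoxic or low count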
Cl transport mod = modulators of human KCC2 chloride dependent transport | Q9H2X9 | KCC2 cells, thallium flux FluoZin-2 fluorescence | B-score of Tl+ flux slope (higher = more flux/activation; lower = inhibition) at 10 µM | actives 2.2% (n = 190,000) | AID 1456;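 active = thallium flux slope and its plate-corrected score both differing from the plate sample mean at a set confidence after two filtering rounds, in either direction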;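 note: slope of fluorescence scaled to starting intensity during 10 to 20 s after thallium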
Autophagy mod = autophagy modulation, high-content screen; MEF GFP-LC3 puncta imaging; test concentration mostly 10 µM; calls only at 10 µM (by protocol); actives 0.98% (n = 190,000); AID 463193;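 active = percentage of spot-positive cells more than 3 SD above its plate mean, without a fluorescence outlier flag or 80% toxicity; inconclusive = no clear call, values can overlap the other calls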;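 note: spot-positive cell cutoff set from DMSO-treated cells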
WT yeast gro inh = growth inhibition of WT yeast, mitochondrial fusion screen | actives 2.1% (n = 190,000) | mitochondrial fusion phenotypic screen, WT strain | inhibition, % at 10 µM; in the data active = inhibition above about 58%; tested in S. cerevisiae
SKKanGAS inh = SKKanGAS growth inhibition | S. pyogenes SKKanGAS, kanamycin growth, BacTiter-Glo, 6 h | inhibition, % at 7.5 µM | actives 1.3% (n = 300,000) | AID 1662;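 active = mean replicate score, as percent of positive control median, at least 50; inconclusive = mean below 50 but one replicate at or above 50; inactive = mean and every replicate below 50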;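 note: strain carries kanamycin resistance gene driven by streptokinase promoter and grows in 40 µg/ml kanamycin; loss of luminescence reflects streptokinase promoter inhibition or plain growth inhibition; 0% = median of DMSO wells and 100% = positive control at its reference dose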
KCC2 secondary = confirmation of human KCC2 transport modulators. shares compounds with Cl transport mod. actives 15% (n = 3,700). AID 1713. HEK293-KCC2, thallium flux, FluoZin2 fluorescence; hits give high values. normalised thallium flux (F/F0 slope) at 10 µM;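 active = thallium flux slope above the same plate's solvent-only control mean plus 3 SD; inconclusive = the two replicate wells disagree; inactive = no significant difference from solvent-only control wells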
KCC2 bumet counter = thallium flux despite bumetanide block in KCC2 cells, secondary assay 3; HEK293-KCC2 + bumetanide/ouabain, thallium flux FluoZin2; hits give high values; normalized thallium flux at 10 µM; actives 49% (n = 3,700); shares compounds with Cl transport mod;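 active = thallium entry rate above the same plate's blocked-transporter control wells by more than 3 SD; inconclusive = the two repeat wells disagree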;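 note: raw slope of fluorescence over initial fluorescence between 10 and 20 s after thallium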
KCC2 sec2 = confirmation of human KCC2 transport modulators | shares compounds with Cl transport mod | HEK293-KCC2, thallium flux FluoZin2 fluorescence; actives lie on both sides; F/F0 rise rate, 10–20 s post-thallium | normalized thallium flux at 10 µM | actives 23% (n = 3,700) | AID 1715;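 active = thallium flux slope more than 3 SD above or below the plate's solvent-only control mean, mostly below; inconclusive = the two repeat wells disagreed; inactive = no significant shift from solvent-only controls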;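 note: raw slope with 0.1% DMSO as baseline and bumetanide as block control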
HEK293 Tl flux = acts in parental HEK cells, KCC2 counter-screen; shares compounds with Cl transport mod; HEK293 parental cells, thallium flux FluoZin2, ouabain; baseline-ratio fluorescence slope, 10–20 s after thallium; thallium flux rate (normalised fluorescence) at 10 µM; actives 46% (n = 3,700);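 active = thallium flux rate significantly above the same plate's solvent-only control wells, beyond their mean plus 3 SD; inconclusive = the two replicate wells gave conflicting results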
KCC2 retest ouab = confirmation of human KCC2 modulators with ouabain; shares compounds with Cl transport mod; HEK293-KCC2, thallium flux FluoZin2 fluorescence; bidirectional: low = inhibitor, high = activator; raw Tl+ flux slope (below DMSO = inhibition, above = activation) at 10 µM; actives 48% (n = 3,700); AID 1717;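 active = thallium flux slope beyond 3 SD from same-plate DMSO control mean in most replicates, usually higher, sometimes lower; inconclusive = repeat tests gave conflicting results; inactive = no significant difference from controls in most replicates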;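 note: slope of initial-normalized fluorescence between seconds 10 and 20 after thallium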
HEK293 Tl flux2 = counter-screen for KCC2 modulators: effect in parental HEK293 cells. shares compounds with Cl transport mod. thallium flux FluoZin-2 fluorescence slope. thallium flux slope at 10 µM. actives 33% (n = 3,700). AID 1718;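 active = thallium flux slope above the same plate's solvent-control mean plus 3 SD in both duplicate wells; inconclusive = duplicate wells that disagreed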;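 note: run without ouabain in cells lacking the KCC2 cotransporter; slope of fluorescence scaled to its starting value between 10 and 20 s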
* marks the source's active call; other numbers are inactive results; i = inactive; ? = inconclusive; . = no result shown.

SMILES	Rad51 HR inh	Ins promoter up	Cl transport mod	Autophagy mod	WT yeast gro inh	SKKanGAS inh	KCC2 secondary	KCC2 bumet counter	KCC2 sec2	HEK293 Tl flux	KCC2 retest ouab	HEK293 Tl flux2
N#CC(C#N)=C(Nc1ccc(F)cc1)SCc1cccc(Br)c1	23	-0.21	-3.7*	i	80	25	0.0065	?	?	0.0096*	0.015*	0.011
c1ccc(-c2csc3ncnc(N4CCOCC4)c23)cc1	-5	-0.63	-1.2	i	5	-2	.	.	.	.	.	.
COc1ccc(-n2cc(C(=O)O)c(=O)cc2C)cc1	-4	-0.08	-0.36	i	-15	8	.	.	.	.	.	.
S=c1[nH]nc(-c2ccccn2)n1/N=C/c1cccc(Cl)c1	-7	-0.06	1.3	i	-10	3	.	.	.	.	.	.
CC1=NN(C(N)=S)C(=O)C1N=Nc1cccc2ccccc12 (centres undefined)	3	-1.4	5.4*	i	61	-1	0.0066	0.046*	0.027	0.011*	?	?
Cc1ccc(-c2csc(NC(=S)NC(=O)c3ccco3)n2)cc1	-30	0.03	32*	i	-25	-6	0.016*	0.047*	0.032	0.028*	0.039*	0.013*
O=S(=O)(NCc1csc(-c2cccs2)n1)c1ccc(Cl)cc1	.	-0.57	-5.1*	.	.	-5	?	?	0.019*	0.005*	0.01*	?
